One may read the IC50 as the concentration at which inhibition is half-maximal.

Data set [1] is described as follows: Cytotoxicity against human HeLa Ohio cells assessed as maximal non-cytotoxic concentration after 3 days by XTT assay. The conditions noted are these: read-out: MNCC. It is filed as cell-based. On the technique in general: Formazan colour is commonly taken as a measure of viable cells.
A short description of data set [2]: Cytotoxicity against human HeLa Ohio cells after 3 days by XTT assay. It is filed as cell-based. The conditions noted are these: read-out: TC50.
The test system of data set [3] is rhinovirus A1B. Description: Antiviral activity against HRV 1B infected in human HeLa Ohio cells assessed as reduction in viral plaque formation after 3 days by neutral red uptake assay. To be noted: Rhinovirus A, 72 h. The class given is functional, organism-based, Human rhinovirus 1B. Summed up:
(§1)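 HeLa (Ohio) monolayers were infected with enough virus for about 100 plaques per well, adsorbed 1 h at 33 °C, then overlaid with plaque medium with or without fourfold drug dilutions. After 3 days at 33 °C, cells were stained with neutral red (0.2 mg/mL in PBS pH 7.4) and plaques counted. IC50 was read from a plot of % plaque reduction vs log dose against mock-treated control.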

Data set [4] has as its system rhinovirus A1B. The data set is described as follows: Antiviral activity against HRV 1B infected in human HeLa Ohio cells assessed as reduction in viral plaque formation at maximum non-cytotoxic concentration after 3 days by neutral red uptake assay. The class given is functional, Human rhinovirus 1B. Summed up:
(§2)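 Plaque reduction on HeLa (Ohio) monolayers, with dosing starting from the maximum non-cytotoxic concentration. Virus was adsorbed 1 h at 33 °C, then cells got plaque overlay with fourfold drug dilutions, 3 days at 33 °C, and neutral red staining. Values are % plaque reduction at that concentration vs mock-treated control.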

For data set [5], the system named is rhinovirus B14. Description: Antiviral activity against HRV 14 infected in human HeLa Ohio cells assessed as reduction in viral plaque formation after 3 days by neutral red uptake assay. It is filed as functional, organism-based. Put shortly:
as §1

The subject of data set [6] is rhinovirus B14. Description: Antiviral activity against HRV 14 infected in human HeLa Ohio cells assessed as reduction in viral plaque formation at maximum non-cytotoxic concentration after 3 days by neutral red uptake assay. The class given is functional. Summed up:
as §2

Data set [7] can be described thus: Therapeutic index, ratio of TC50 for human HeLa Ohio cells to IC50 for HRV1B infected in human HeLa Ohio cells. To be noted: read-out: TI. The class given is cell-based.

As to `Clc1ccc(C2CCc3cc(Cl)ccc3O2)cc1` (stereo unspecified), the MNTC at 72 h in data set [1] is 25 µM.

For `Clc1ccc2c(c1)CC(Cc1ccccc1)CO2` (stereo unspecified), in data set [1], the MNTC at 72 h amounted to 25 µM.

On to `Clc1ccc2c(c1)C/C(=C/c1ccccc1)CO2`, for which the MNTC at 72 h in data set [1] was 25 µM.

Consider `C1=C(Cc2ccccc2)COc2ccccc21`, for which the MNTC at 72 h in data set [1] was found to be 25 µM.

Take `c1ccc(CC2COc3ccccc3C2)cc1` (stereo unspecified): in data set [1], the MNTC at 72 h stood at 25 µM.

For the molecule `C(=C1/COc2ccccc2C1)/c1ccccc1`, the MNTC at 72 h in data set [1] is 25 µM.

Take `O[C@H]1c2cc(Cl)ccc2OC[C@H]1Cc1ccc(Cl)cc1` (relative stereo): the MNTC at 72 h in data set [1] was determined as 25 µM.

For the molecule `O[C@H]1c2ccccc2OC[C@H]1Cc1ccc(Cl)cc1` (relative stereo), the MNTC at 72 h in data set [1] was 12.5 µM.

With `O[C@H]1c2ccccc2OC[C@H]1Cc1ccccc1` (relative stereo), the CC50 at 72 h in data set [2] amounted to 150 µM. Moreover, in data set [1], the MNTC at 72 h worked out at 25 µM. In addition, the IC50 in the data set with rhinovirus A1B [3] was 3.49 µM; in the data set with rhinovirus B14 [5] (Rhinovirus B, HeLa, 72 h), > 25 µM. Also, the results for the “inhibition (INH)” value in the data set on rhinovirus A1B [4] and in the data set with rhinovirus B14 [6] were 50% and 15.9%, respectively. Besides, the selectivity ratio in data set [7] was determined as 43.

Regarding `O[C@H]1c2ccccc2OC[C@@H]1Cc1ccccc1` (relative stereo), in data set [2], the CC50 at 72 h was > 200 µM. For the same molecule, the MNTC at 72 h in data set [1] was 25 µM. Besides, the results for the IC50 in the data set on rhinovirus A1B [3] and in the data set on rhinovirus B14 [5] (hela) were 3.59 µM and “Not Active”, respectively. Further, the “inhibition (INH)” value with rhinovirus A1B [4] is 50%. In data set [7], the selectivity ratio is > 55.7.
